This is an account of results in ChEMBL document CHEMBL2203189, “Synthesis and pharmacology of 1-alkyl-3-(1-naphthoyl)indoles: steric and electronic effects of 4- and 8-halogenated naphthoyl substituents” (Bioorg Med Chem, 2012).

The source made the active and inactive calls. The rule behind the calls is not given here.

The species named for one test is Homo sapiens. Briefly: Selectivity ratio of Ki for human CB1 receptor to Ki for human CB2 receptor.
Test [1] relates to Mus musculus. The test is described as follows: Hypothermic activity in Harlan ICR mouse assessed as change in rectal temperature at 66 umol/kg, iv at 30 mins. The class given is functional. Put shortly:
(§1)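 Male ICR mice, n = 6 per dose. Single probe dose iv in emulphor–ethanol–saline 1:1:18. Rectal temperature taken with a thermistor probe at 25 mm depth before dosing and at 30 min. Result given as change from pre-injection value (°C).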

Another test concerns the target Cannabinoid receptor 2 (Homo sapiens, UniProt P34972). The test is described as follows: Displacement of [3H]CP55940 from human CB2 receptor expressed in CHO cells after 1 hr by liquid scintillation spectrophotometry. The test is classed as cell-based. Put shortly:
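Membranes (50 µg) from CHO cells stably expressing human CB2, cultured in DMEM/10% fetal calf serum. Incubated with 0.5 nM [3H]CP55,940 and test compound at 1 nM–10 µM with BSA (5 mg/mL), 1 h at 30 °C. Nonspecific binding defined with excess unlabelled CP55,940. GF/B filtration, then scintillation counting.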
A general note: Displacement assays read how much labelled ligand stays bound in the presence of the test substance.

The test system of test [2] is Mus musculus. The test is described as follows: Antinociceptive activity in Harlan ICR mouse assessed as latency to heat-induced tail flicking at 66 umol/kg, iv at 20 mins relative to control. The class given is functional.
Another test has as its target Cannabinoid receptor 1 (Homo sapiens, UniProt P21554). The test is described as follows: Displacement of [3H]CP55940 from human CB1 receptor expressed in HEK293 cells after 1 hr by liquid scintillation spectrophotometry. The test is classed as cell-based. In a few lines:
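Membranes (50 µg) from HEK-293 cells stably expressing human CB1, cultured in DMEM/10% FBS. Incubated with 0.5 nM [3H]CP55,940 and test compound at 1 nM–10 µM in buffer with BSA (5 mg/mL), 1 h at 30 °C. Nonspecific binding defined with excess unlabelled CP55,940. Filtered through GF/B, then scintillation counting.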

The subject of test [3] is Mus musculus. Briefly: Locomotor activity in Harlan ICR mouse assessed as inhibition of activity level at 66 umol/kg, iv from 5 to 15 mins by spontaneous locomotor activity test relative to vehicle treated control. The test is classed as functional. In a few lines: (§2)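 Male ICR mice, n = 6 per dose, single probe dose iv in emulphor–ethanol–saline 1:1:18. Photocell beam interruptions recorded over 10 min, at 5–15 min after dosing. Result given as % inhibition relative to the vehicle group.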

Test [4] deals with Mus musculus. Briefly: Antinociceptive activity in Harlan ICR mouse assessed as latency to heat-induced tail flicking at 68 umol/kg, iv at 20 mins relative to control. The test is classed as functional, organism-based.
The test system of test [5] is Mus musculus. The test is described as follows: Locomotor activity in Harlan ICR mouse assessed as inhibition of activity level at 68 umol/kg, iv from 5 to 15 mins by spontaneous locomotor activity test relative to vehicle treated control. The class given is functional. Put shortly: as §2
For test [6], the system named is Mus musculus. The test is described as follows: Induction of catalepsy in iv dosed Harlan ICR mouse at 40 mins measured for 5 mins by ring immobility test. The class given is functional.
Test [7] relates to Mus musculus. Briefly: Hypothermic activity in Harlan ICR mouse assessed as change in rectal temperature at 91 umol/kg, iv at 30 mins. The test is classed as functional. Put shortly:
as §1

In test [8] the test system is Mus musculus. The test is described as follows: Antinociceptive activity in Harlan ICR mouse assessed as latency to heat-induced tail flicking at 91 umol/kg, iv at 20 mins relative to control. The class given is functional.
Test [9] has as its system Mus musculus. The test is described as follows: Locomotor activity in Harlan ICR mouse assessed as inhibition of activity level at 91 umol/kg, iv from 5 to 15 mins by spontaneous locomotor activity test relative to vehicle treated control. The class given is functional. Put shortly:
as §2

Test [10] deals with Mus musculus. Briefly: Locomotor activity in Harlan ICR mouse assessed as inhibition of activity level at 27 umol/kg, iv from 5 to 15 mins by spontaneous locomotor activity test relative to vehicle treated control. The class given is functional. Put shortly:
as §2

Test [11] relates to Mus musculus. The test is described as follows: Antinociceptive activity in Harlan ICR mouse assessed as latency to heat-induced tail flicking at 27 umol/kg, iv at 20 mins relative to control. The test is classed as functional.
The test system of test [12] is Mus musculus. Briefly: Hypothermic activity in Harlan ICR mouse assessed as change in rectal temperature at 27 umol/kg, iv at 30 mins. The test is classed as functional. In a few lines: as §1
Test [13] has as its system Mus musculus. Briefly: Locomotor activity in Harlan ICR mouse assessed as inhibition of activity level at 80 umol/kg, iv from 5 to 15 mins by spontaneous locomotor activity test relative to vehicle treated control. The test is classed as functional. In a few lines: as §2
The subject of test [14] is Mus musculus. The test is described as follows: Induction of catalepsy in Harlan ICR mouse at 80 umol/kg, iv at 40 mins measured for 5 mins by ring immobility test. The test is classed as functional. In a few lines:
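Male ICR mice given a single iv probe dose in emulphor–ethanol–saline 1:1:18. At 40 min placed on a 5.5 cm ring raised 16 cm and observed for 5 min by blinded raters. Up to 5 escapes allowed; mice escaping before 2.5 min excluded. Immobility index = time motionless / 300 s × 100.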

Test [15] has as its system Mus musculus. Briefly: Hypothermic activity in Harlan ICR mouse assessed as change in rectal temperature at 80 umol/kg, iv at 30 mins. The class given is functional. In a few lines: as §1
The test system of test [16] is Mus musculus. Briefly: Antinociceptive activity in Harlan ICR mouse assessed as latency to heat-induced tail flicking at 80 umol/kg, iv at 20 mins relative to control. The test is classed as functional.

As a reminder, the Ki is a dissociation constant, usually derived from enzyme kinetics or from competition with a known ligand. High values mean a looser hold on the target, low ones a stronger hold on the target. As a reminder, the inhibition in vivo is the change of the read-out against control, counted positive when it falls.

Chain of Cannabinoid receptor 2 (P34972 whole entry): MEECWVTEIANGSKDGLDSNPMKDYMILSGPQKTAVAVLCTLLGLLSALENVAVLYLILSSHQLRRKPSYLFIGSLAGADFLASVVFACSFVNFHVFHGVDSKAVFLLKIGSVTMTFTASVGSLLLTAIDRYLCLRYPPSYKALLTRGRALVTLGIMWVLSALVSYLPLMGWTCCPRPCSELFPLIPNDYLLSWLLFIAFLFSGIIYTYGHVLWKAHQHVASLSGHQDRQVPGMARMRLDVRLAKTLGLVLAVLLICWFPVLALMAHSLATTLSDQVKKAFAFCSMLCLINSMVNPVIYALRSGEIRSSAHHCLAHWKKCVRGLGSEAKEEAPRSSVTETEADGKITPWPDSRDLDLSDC
Chain of Cannabinoid receptor 1 (P21554 whole entry): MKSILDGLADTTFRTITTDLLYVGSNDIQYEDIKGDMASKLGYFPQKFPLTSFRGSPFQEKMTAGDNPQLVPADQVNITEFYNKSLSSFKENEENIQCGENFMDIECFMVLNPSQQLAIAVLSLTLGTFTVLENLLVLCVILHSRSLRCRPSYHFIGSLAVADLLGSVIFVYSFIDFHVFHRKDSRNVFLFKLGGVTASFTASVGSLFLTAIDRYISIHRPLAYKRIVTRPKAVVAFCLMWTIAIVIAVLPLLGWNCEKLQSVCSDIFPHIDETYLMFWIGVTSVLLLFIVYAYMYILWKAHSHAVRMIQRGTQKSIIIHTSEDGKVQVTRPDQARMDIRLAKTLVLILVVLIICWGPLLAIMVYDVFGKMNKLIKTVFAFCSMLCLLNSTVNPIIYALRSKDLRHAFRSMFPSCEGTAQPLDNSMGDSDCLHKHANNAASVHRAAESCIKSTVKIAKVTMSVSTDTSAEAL

With `CCCn1c(C)c(C(=O)c2ccc(I)c3ccccc23)c2ccccc21`, the Ratio Ki in the test filed under Homo sapiens was determined as 25. The Activity with Mus musculus [1] is given as -3%; in the test with Mus musculus [2] it was 60%. Moreover, the Ki stood at 20 nM at Cannabinoid receptor 2 and 501 nM on Cannabinoid receptor 1. For the same compound, the inhibition in vivo at 66 µmol/kg in the test with Mus musculus [3] was 74%.
On to `CCCn1cc(C(=O)c2cccc3cccc(I)c23)c2ccccc21`, for which the outcome in the test on Mus musculus [4] was inactive. Moreover, in the test with Mus musculus [5], the inhibition in vivo at 68 µmol/kg was -25%. Further, the Ratio Ki in the test listed under Homo sapiens worked out at 19. Further, the Ki at Cannabinoid receptor 2 was determined as 152 nM; at Cannabinoid receptor 1 it was 2960 nM.
As for `CCCn1cc(C(=O)c2ccc(F)c3ccccc23)c2ccccc21`, the outcome in the test with Mus musculus [6] was inactive. In addition, the Ratio Ki in the test listed under Homo sapiens turned out to be 7. The results for the Activity with Mus musculus [7] and with Mus musculus [8] were -3.3% and 59%, respectively. The Ki at Cannabinoid receptor 2 was found to be 33 nM; on Cannabinoid receptor 1, 240 nM. Besides, in the test on Mus musculus [9], the inhibition in vivo at 91 µmol/kg came out at 67%.
For the compound `CCCCCn1cc(C(=O)c2ccc(Cl)c3ccccc23)c2ccccc21`, the Ratio Ki in the test filed under Homo sapiens was found to be 0.8. Besides, in the test with Mus musculus [10], the inhibition in vivo at 27 µmol/kg was found to be 82%. For the same compound, the Ki on Cannabinoid receptor 2 was 2.8 nM; at Cannabinoid receptor 1 it was 2.3 nM. In addition, the figures for the Activity in the test on Mus musculus [11] and in the test on Mus musculus [12] were 90% and -4.9%, respectively.
As for `CCCCCn1cc(C(=O)c2cccc3cccc(Cl)c23)c2ccccc21`, the Ratio Ki in the test listed under Homo sapiens is 2.3. For the same compound, the inhibition in vivo at 80 µmol/kg in the test on Mus musculus [13] stood at 94%. In addition, the values for the Ki on Cannabinoid receptor 2 and on Cannabinoid receptor 1 were 10 nM and 23 nM, respectively. The Activity in the test with Mus musculus [14] is recorded as 92%; in the test with Mus musculus [15], -6.9%; with Mus musculus [16] it was 100%.
